Data set [1] deals with T1, Stromal interaction molecule 1 & 2/Calcium release-activated calcium channel protein 1 (Mus musculus) (UniProt Q8BWG9+P70302+P83093). In words: Modulation of STIM1/STIM2/Orai1 in mouse BV2 cells assessed as induction of store-operated calcium entry by measuring residual activity at 10 uM preincubated for 30 mins followed by tBhQ-mediated Ca2+ depletion and Ca2+ re-addition to extracellular solution measured for 600 secs by Fluo-4 AM-based fluorometric assay relative to control. Type of data set: cell-based.

Data set [2] addresses T2, Short transient receptor potential channel 1 & 3/Stromal interaction molecule 1/Calcium release-activated calcium channel protein 1 (Homo sapiens) (UniProt Q96D31+Q13507+Q13586+P48995). The data set can be described thus: Modulation of TRPC1/TRPC3/STIM1/Orai1 in HEK cells assessed as induction of store-operated calcium entry by measuring residual activity at 10 uM preincubated for 30 mins followed by tBhQ-mediated Ca2+ depletion and Ca2+ re-addition to extracellular solution measured for 600 secs by Fluo-4 AM-based fluorometric assay relative to control. It counts as cell-based.

The subject of data set [3] is Jurkat. The data set can be described thus: Induction of store-operated calcium entry in human Jurkat cells assessed as induction of store-operated calcium entry by measuring residual activity at 10 uM preincubated for 30 mins followed by tBhQ-mediated Ca2+ depletion and Ca2+ re-addition to extracellular solution measured for 600 secs by Fluo-4 AM-based fluorometric assay relative to control. Type of data set: cell-based.

The species entered for a further data set is Homo sapiens. The data set can be described thus: Modulation of Orai1/STIM1 (unknown origin) expressed in HEK cells assessed as potentiation of store-operated calcium currents by measuring reduction in time constant of channel activation in presence of 20 mM BAPTA and 150 nM Ca2+ containing internal solution by patch clamp assay relative to control. It counts as cell-based. In general terms: In patch-clamp work, channel activity is measured electrically.

The target in data set [4] is Transient receptor potential cation channel subfamily V member 1 (Homo sapiens) (UniProt Q8NER1). The data set can be described thus: Antagonist activity at TRPV1 (unknown origin) expressed in HEK cells assessed as inhibition of capsaicin-induced calcium increase at 10 uM by fura-2-based assay. Type of data set: cell-based. In a few lines: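 TRPV1-overexpressing Hek cells; calcium rise evoked by capsaicin (100 nM), test compounds at 10 μM; peak amplitude read out; mean ± SEM of 600 cells from 30 plates on four separate experimental days.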

Data set [5] has as its target Transient receptor potential cation channel subfamily M member 8 (Homo sapiens) (UniProt Q7Z2W7). The data set can be described thus: Antagonist activity at TRPM8 (unknown origin) expressed in HEK cells assessed as inhibition of menthol -mediated calcium increase at 10 uM by fura-2-based assay. Type of data set: cell-based. In a few lines: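 TRPM8-overexpressing Hek cells; calcium rise evoked by menthol (100 μM), test compounds at 10 μM; peak amplitude read out; mean ± SEM of 600 cells from 30 plates on four separate experimental days.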

Data set [6] concerns the target T2, Short transient receptor potential channel 1 & 3/Stromal interaction molecule 1/Calcium release-activated calcium channel protein 1 (Homo sapiens). The data set can be described thus: Modulation of TRPC1/TRPC3/STIM1/Orai1 in HEK cells assessed as induction of store-operated calcium entry by measuring increase in AUC of calcium entry at 3 to 100 uM preincubated for 30 mins followed by tBhQ-mediated Ca2+ depletion and Ca2+ re-addition to extracellular solution measured for 600 secs by Fluo-4 AM-based fluorometric assay relative to control. It counts as cell-based.

Data set [7] shares this target. In words: Modulation of TRPC1/TRPC3/STIM1/Orai1 in HEK cells assessed as induction of store-operated calcium entry by measuring increase in peak amplitude at 3 to 100 uM preincubated for 30 mins followed by tBhQ-mediated Ca2+ depletion and Ca2+ re-addition to extracellular solution measured for 600 secs by Fluo-4 AM-based fluorometric assay relative to control. It counts as cell-based.

The target is the same in data set [8]. The data set can be described thus: Modulation of TRPC1/TRPC3/STIM1/Orai1 in HEK cells assessed as induction of store-operated calcium entry by measuring increase in slope at 3 to 100 uM preincubated for 30 mins followed by tBhQ-mediated Ca2+ depletion and Ca2+ re-addition to extracellular solution measured for 600 secs by Fluo-4 AM-based fluorometric assay relative to control. It counts as cell-based.

Data set [9] has as its target T1, Stromal interaction molecule 1 & 2/Calcium release-activated calcium channel protein 1 (Mus musculus). In words: Modulation of STIM1/STIM2/Orai1 in mouse BV2 cells assessed as induction of store-operated calcium entry by measuring increase in AUC of calcium entry at 3 to 100 uM preincubated for 30 mins followed by tBhQ-mediated Ca2+ depletion and Ca2+ re-addition to extracellular solution measured for 600 secs by Fluo-4 AM-based fluorometric assay relative to control. It counts as cell-based.

Data set [10] has the same target. The data set can be described thus: Modulation of STIM1/STIM2/Orai1 in mouse BV2 cells assessed as induction of store-operated calcium entry by measuring increase in peak amplitude at 3 to 100 uM preincubated for 30 mins followed by tBhQ-mediated Ca2+ depletion and Ca2+ re-addition to extracellular solution measured for 600 secs by Fluo-4 AM-based fluorometric assay relative to control. It counts as cell-based.

Data set [11] has the same target. In words: Modulation of STIM1/STIM2/Orai1 in mouse BV2 cells assessed as induction of store-operated calcium entry by measuring increase in slope at 3 to 100 uM preincubated for 30 mins followed by tBhQ-mediated Ca2+ depletion and Ca2+ re-addition to extracellular solution measured for 600 secs by Fluo-4 AM-based fluorometric assay relative to control. It counts as cell-based.

Data set [12] deals with Jurkat. In words: Induction of store-operated calcium entry in human Jurkat cells assessed as induction of store-operated calcium entry by measuring increase in peak amplitude at 3 to 100 uM preincubated for 30 mins followed by tBhQ-mediated Ca2+ depletion and Ca2+ re-addition to extracellular solution measured for 600 secs by Fluo-4 AM-based fluorometric assay relative to control. It counts as cell-based.

For data set [13], the system named is Jurkat. In words: Induction of store-operated calcium entry in human Jurkat cells assessed as induction of store-operated calcium entry by measuring increase in AUC of calcium entry at 3 to 100 uM preincubated for 30 mins followed by tBhQ-mediated Ca2+ depletion and Ca2+ re-addition to extracellular solution measured for 600 secs by Fluo-4 AM-based fluorometric assay relative to control. Type of data set: cell-based.

Data set [14] has as its system Jurkat. The data set can be described thus: Induction of store-operated calcium entry in human Jurkat cells assessed as induction of store-operated calcium entry by measuring increase in slope at 3 to 100 uM preincubated for 30 mins followed by tBhQ-mediated Ca2+ depletion and Ca2+ re-addition to extracellular solution measured for 600 secs by Fluo-4 AM-based fluorometric assay relative to control. It counts as cell-based.

For data set [15], the target named is T3, ORAI1/STIM1 (Homo sapiens) (UniProt Q96D31+Q13586). In words: Modulation of Orai1/STIM1 (unknown origin) expressed in HEK cells assessed as potentiation of store-operated calcium currents in presence of 20 mM BAPTA by patch clamp assay relative to control. Type of data set: cell-based. In a few lines: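 Whole-cell ISOC recorded in Hek cells stably overexpressing Orai1 and transiently expressing STIM1; internal solution strongly buffered with 20 mM BAPTA; compound at 10 μM versus untreated control.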

The target of data set [16] is T3, ORAI1/STIM1 (Homo sapiens). The data set can be described thus: Modulation of Orai1/STIM1 (unknown origin) expressed in HEK cells assessed as potentiation of store-operated calcium currents in presence of 20 mM BAPTA and 150 nM Ca2+ containing internal solution by patch clamp assay relative to control. It counts as cell-based.
Data set [17] has as its target T1, Stromal interaction molecule 1 & 2/Calcium release-activated calcium channel protein 1 (Mus musculus). In words: Modulation of STIM1/STIM2/Orai1 in mouse BV2 cells assessed as induction of store-operated calcium entry at 10 uM preincubated for 30 mins followed by tBhQ-mediated Ca2+ depletion and Ca2+ re-addition to extracellular solution measured for 800 secs by Fluo-4 AM-based fluorometric assay relative to control. It counts as cell-based. In outline:
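Microplate Fluo-4 assay in mouse microglial BV-2 cells. Stores emptied with tBhQ (50 μM) in presence of compound (10 μM); extracellular Ca2+ re-added after 600 s and intracellular Ca2+ read fluorimetrically; SOCE expressed versus control.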

Data set [18] deals with T2, Short transient receptor potential channel 1 & 3/Stromal interaction molecule 1/Calcium release-activated calcium channel protein 1 (Homo sapiens). The data set can be described thus: Modulation of TRPC1/TRPC3/STIM1/Orai1 in HEK cells assessed as induction of store-operated calcium entry at 10 uM preincubated for 30 mins followed by tBhQ-mediated Ca2+ depletion and Ca2+ re-addition to extracellular solution measured for 800 secs by Fluo-4 AM-based fluorometric assay relative to control. Type of data set: cell-based.

For data set [19], the system named is Jurkat. The data set can be described thus: Induction of store-operated calcium entry in human Jurkat cells assessed as induction of store-operated calcium entry at 10 uM preincubated for 30 mins followed by tBhQ-mediated Ca2+ depletion and Ca2+ re-addition to extracellular solution measured for 800 secs by Fluo-4 AM-based fluorometric assay relative to control. Type of data set: cell-based.

Data set [20] deals with voltage-gated calcium channel (Mus musculus). In words: Antagonist activity at voltage-gated calcium channels in C57/BL6 mouse cerebellar granule cells assessed as inhibition of KCl-induced voltage dependent calcium entry at 10 uM by fura-2-based assay.
The test system is the same in data set [21]. The data set is described as above. The source holds these as a separate data set.
Data set [22] has as its target Short transient receptor potential channel 1 & 3/Stromal interaction molecule 1/Calcium release-activated calcium channel protein 1 (Homo sapiens, UniProt P48995+Q13507+Q13586+Q96D31). In words: Modulation of TRPC1/TRPC3/STIM1/Orai1 in HEK cells assessed as induction of store-operated calcium entry by measuring residual activity preincubated for 30 mins followed by tBhQ-mediated Ca2+ depletion and Ca2+ re-addition to extracellular solution measured for 600 secs by Fluo-4 AM-based fluorometric assay relative to control. It counts as cell-based.

Data set [23] in a line: Cytotoxicity against HEK cells assessed as cell viability at 10 uM by MTT assay relative to control. To be noted: human, read-out: Activity. It counts as cell-based. In a few lines: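 Hek cells treated 24 h with compound at 10 μM; viability determined by MTT assay.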
A short description of data set [24]: Metabolic stability in CD1 mouse plasma assessed as residual compound level at 50 uM after 30 mins by LC-UV analysis. Type of data set: ADME, cell-free. To be noted: read-out: Stability. In a few lines: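 Compounds incubated in mouse plasma for 30 min; percentage of residual substrate determined.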
Data set [25] is described as follows: Drug metabolism in CD1 mouse liver microsomes assessed as ester group hydrolysis at 50 uM after 60 mins in presence of NADPH/UDPGA. It counts as ADME, microsome. Conditions: 1 h. On the technique in general: Liver microsomes are a subcellular fraction often used to study metabolism.
A short description of data set [26]: Drug metabolism in CD1 mouse liver microsomes assessed as ester group hydrolysis at 50 uM after 60 mins in absence of NADPH/UDPGA. Conditions: 1 h. It counts as ADME, microsome.
Data set [27] is described as follows: Metabolic stability in CD1 mouse liver S9 fraction assessed as residual compound level at 50 uM after 1 hr. To be noted: read-out: Stability. It counts as ADME, subcellular. In outline: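 Hydrolytic stability measured in mouse liver S9 fraction; residual substrate quantified after 1 h incubation.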
Data set [28] in a line: Drug metabolism in CD1 mouse liver microsomes assessed as 1-(4-(4-(3-Carboxyphenyl)-1H-1,2,3-triazol-1-yl)phenyl)-5-(trifluoromethyl)-1H-pyrazole-4-carboxylic Acid metabolite formation at 50 uM after 60 mins by mass spectroscopic analysis. It counts as ADME, microsome.

pIC50: −log10 of the molar value. The source made the active and inactive calls. The calls are words filed in the database; no cut-off is given here.

T2 sequence (P48995 whole entry partner): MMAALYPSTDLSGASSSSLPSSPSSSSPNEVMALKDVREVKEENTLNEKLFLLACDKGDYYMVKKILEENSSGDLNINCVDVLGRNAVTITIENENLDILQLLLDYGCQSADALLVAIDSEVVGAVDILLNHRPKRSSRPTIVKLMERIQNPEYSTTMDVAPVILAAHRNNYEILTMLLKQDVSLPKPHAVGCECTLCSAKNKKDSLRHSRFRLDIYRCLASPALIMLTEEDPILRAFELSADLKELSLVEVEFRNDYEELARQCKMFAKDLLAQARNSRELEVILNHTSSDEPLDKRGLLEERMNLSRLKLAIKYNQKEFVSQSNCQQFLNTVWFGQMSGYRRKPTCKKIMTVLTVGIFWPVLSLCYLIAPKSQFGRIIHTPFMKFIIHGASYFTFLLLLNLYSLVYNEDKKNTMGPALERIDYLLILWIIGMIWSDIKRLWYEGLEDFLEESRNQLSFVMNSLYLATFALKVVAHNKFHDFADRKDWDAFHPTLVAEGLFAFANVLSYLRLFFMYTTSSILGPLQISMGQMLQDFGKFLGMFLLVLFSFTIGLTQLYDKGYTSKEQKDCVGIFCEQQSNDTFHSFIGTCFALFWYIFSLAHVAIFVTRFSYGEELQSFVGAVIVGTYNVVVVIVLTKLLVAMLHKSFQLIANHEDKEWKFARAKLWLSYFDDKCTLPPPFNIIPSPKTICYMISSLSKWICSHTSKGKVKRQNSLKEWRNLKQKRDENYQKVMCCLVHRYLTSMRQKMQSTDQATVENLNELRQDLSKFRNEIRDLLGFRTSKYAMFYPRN
T2 sequence (Q13507 whole entry partner): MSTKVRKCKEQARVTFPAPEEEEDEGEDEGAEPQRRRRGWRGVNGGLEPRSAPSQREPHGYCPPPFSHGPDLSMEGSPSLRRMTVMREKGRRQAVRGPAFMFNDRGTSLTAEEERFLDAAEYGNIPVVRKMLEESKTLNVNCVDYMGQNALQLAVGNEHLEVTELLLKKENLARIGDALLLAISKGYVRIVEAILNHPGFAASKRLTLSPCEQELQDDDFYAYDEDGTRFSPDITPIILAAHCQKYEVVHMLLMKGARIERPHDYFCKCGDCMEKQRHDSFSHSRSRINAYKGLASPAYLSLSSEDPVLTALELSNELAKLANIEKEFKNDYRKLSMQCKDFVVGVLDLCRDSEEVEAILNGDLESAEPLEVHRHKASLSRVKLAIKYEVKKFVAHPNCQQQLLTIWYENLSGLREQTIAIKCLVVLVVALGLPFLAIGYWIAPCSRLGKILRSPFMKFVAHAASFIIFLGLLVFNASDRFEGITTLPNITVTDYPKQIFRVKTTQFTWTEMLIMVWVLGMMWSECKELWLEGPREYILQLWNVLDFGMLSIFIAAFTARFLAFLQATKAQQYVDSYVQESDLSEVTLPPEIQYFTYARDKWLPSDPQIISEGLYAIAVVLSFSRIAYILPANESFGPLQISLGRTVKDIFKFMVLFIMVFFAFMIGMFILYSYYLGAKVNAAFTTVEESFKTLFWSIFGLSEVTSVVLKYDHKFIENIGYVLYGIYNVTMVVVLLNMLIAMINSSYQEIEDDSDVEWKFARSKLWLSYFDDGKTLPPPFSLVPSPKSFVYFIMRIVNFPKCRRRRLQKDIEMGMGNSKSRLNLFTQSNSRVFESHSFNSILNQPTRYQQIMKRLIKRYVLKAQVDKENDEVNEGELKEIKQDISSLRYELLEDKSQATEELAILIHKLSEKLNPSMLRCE
T2 sequence (Q13586 23-685 partner limits assumed): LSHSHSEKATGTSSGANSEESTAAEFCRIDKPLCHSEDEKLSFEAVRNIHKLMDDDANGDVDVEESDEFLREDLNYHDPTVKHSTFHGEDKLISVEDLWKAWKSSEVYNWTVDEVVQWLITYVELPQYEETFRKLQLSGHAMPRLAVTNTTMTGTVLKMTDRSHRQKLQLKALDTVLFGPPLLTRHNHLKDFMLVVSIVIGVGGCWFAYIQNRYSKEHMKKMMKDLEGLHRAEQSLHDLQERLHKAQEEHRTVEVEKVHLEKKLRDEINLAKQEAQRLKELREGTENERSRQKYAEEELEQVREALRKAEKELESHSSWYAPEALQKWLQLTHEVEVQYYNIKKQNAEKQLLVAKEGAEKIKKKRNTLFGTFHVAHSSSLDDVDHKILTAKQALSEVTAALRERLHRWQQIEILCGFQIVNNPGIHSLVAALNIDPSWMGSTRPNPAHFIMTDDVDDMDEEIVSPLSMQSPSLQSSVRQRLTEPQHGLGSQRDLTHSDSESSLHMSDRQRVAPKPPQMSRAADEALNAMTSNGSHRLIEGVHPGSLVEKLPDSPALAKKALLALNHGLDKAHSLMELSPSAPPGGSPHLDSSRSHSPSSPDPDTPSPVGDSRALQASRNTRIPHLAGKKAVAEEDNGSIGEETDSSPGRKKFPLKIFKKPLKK
T2 sequence (Q96D31 whole entry): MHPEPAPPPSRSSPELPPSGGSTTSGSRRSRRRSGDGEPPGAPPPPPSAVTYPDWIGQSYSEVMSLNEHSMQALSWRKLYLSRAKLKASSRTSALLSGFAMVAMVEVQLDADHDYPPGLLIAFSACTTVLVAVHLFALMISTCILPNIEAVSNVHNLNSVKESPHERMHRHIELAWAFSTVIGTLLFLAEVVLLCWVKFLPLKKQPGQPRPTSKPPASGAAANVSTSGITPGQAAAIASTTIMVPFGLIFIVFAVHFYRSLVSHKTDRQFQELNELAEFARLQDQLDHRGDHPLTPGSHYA
T3 sequence (Q13586 23-685 partner limits assumed): as the sequence (Q13586 23-685 partner limits assumed) above
T3 sequence (Q96D31 whole entry): as the sequence (Q96D31 whole entry) above
Transient receptor potential cation channel subfamily M member 8 (Homo sapiens), sequence (Q7Z2W7 whole entry, looked up): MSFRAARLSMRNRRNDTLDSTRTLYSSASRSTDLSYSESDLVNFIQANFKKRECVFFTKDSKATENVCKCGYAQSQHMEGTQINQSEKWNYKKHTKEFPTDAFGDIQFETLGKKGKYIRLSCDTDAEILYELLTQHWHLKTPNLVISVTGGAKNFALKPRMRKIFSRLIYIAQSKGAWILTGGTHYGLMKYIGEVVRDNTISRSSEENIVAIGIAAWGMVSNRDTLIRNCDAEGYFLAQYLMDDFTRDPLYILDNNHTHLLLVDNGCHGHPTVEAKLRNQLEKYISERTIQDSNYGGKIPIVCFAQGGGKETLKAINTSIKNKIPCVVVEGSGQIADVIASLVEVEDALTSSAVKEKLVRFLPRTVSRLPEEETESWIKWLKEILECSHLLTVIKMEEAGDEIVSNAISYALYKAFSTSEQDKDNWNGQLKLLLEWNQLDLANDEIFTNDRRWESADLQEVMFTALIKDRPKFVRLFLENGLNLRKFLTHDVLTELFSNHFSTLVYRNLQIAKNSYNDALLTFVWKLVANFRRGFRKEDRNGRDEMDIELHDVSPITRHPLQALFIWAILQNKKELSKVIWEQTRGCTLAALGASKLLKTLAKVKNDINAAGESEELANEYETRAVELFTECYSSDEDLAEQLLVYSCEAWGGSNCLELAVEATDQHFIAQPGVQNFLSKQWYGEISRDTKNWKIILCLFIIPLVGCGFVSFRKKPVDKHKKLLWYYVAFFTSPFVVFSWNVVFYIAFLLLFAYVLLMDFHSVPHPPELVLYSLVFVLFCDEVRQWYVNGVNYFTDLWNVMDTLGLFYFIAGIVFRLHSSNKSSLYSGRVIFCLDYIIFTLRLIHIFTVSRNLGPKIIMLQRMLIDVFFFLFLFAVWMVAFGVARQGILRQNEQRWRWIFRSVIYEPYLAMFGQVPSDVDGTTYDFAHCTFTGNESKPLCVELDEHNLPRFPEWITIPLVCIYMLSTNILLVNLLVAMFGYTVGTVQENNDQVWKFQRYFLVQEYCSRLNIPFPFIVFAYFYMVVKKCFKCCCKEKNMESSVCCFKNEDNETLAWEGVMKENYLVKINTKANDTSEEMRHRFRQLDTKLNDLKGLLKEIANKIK
Transient receptor potential cation channel subfamily V member 1 (Homo sapiens), sequence (Q8NER1 whole entry): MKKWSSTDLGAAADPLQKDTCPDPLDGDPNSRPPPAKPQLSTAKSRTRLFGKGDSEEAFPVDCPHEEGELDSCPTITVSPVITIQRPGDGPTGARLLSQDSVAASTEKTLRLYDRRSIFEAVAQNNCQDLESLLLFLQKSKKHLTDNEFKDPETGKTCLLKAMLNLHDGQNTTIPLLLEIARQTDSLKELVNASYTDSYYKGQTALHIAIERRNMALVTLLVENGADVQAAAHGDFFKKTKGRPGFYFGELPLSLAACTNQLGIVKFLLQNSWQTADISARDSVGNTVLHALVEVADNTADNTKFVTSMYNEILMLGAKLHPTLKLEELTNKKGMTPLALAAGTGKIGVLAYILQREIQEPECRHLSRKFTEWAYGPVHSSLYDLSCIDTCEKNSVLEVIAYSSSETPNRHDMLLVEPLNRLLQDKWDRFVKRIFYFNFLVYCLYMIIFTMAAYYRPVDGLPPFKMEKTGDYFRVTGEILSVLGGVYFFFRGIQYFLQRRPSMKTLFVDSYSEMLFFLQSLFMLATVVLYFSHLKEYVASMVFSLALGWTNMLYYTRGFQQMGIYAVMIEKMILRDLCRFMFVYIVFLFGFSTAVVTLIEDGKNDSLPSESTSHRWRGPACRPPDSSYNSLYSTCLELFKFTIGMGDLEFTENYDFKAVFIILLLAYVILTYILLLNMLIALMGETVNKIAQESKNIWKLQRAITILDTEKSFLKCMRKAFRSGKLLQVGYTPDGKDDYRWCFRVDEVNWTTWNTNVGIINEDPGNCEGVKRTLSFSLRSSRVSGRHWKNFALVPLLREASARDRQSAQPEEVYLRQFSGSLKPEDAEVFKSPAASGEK

In the case of `CCOC(=O)c1cnn(-c2ccc(-c3cn(-c4ccc(Cl)cc4)nn3)cc2)c1C(F)(F)F`, the results for the Activity (in [1]; in [2]; with Jurkat [3]) were 153%, 142% and 197%, respectively. Also, the outcome (in the data set listed under Homo sapiens; in data set [6]; in data set [7]; in [8]; in data set [9]; in data set [10]) was Active. Besides, the result (in data set [11]; in the data set on Jurkat [12]; in the data set on Jurkat [13]; with Jurkat [14]; in [15]) was Active. The inhibition result in data set [4], in [5], in data set [20] and in [21] was “inactive” in each case. Also, the result (in [16]; in data set [17]; in data set [18]; in the data set on Jurkat [19]) was inactive.
Take `CC(C)OC(=O)c1cnn(-c2ccc(-n3cc(-c4cccc(C(=O)O)c4)nn3)cc2)c1C(F)(F)F`: the Activity in data set [2] came to 3.5%. The pIC50 – broadly, −log10 of the IC50, conventionally taken in molar units – in data set [22] is 5.51. In [23], the viability at 10 µM was found to be 87.2%. The inhibition entry in [4], in [5], in [20] and in data set [21] was “inactive” each time. In data set [24], the remaining at 0.5 h, 50 µM was determined as 87.7%. Moreover, the values for the Drug metabolism result in data set [25], in data set [26] and in data set [28] were “Metabolite_Detected”, “Metabolite_Detected” and “Metabolite_Notdetected”, respectively. The remaining at 1 h, 50 µM in [27] was 81.3%.

The values above are taken from ChEMBL document CHEMBL4152384, “Pyrtriazoles, a Novel Class of Store-Operated Calcium Entry Modulators: Discovery, Biological Profiling, and in Vivo Proof-of-Concept Efficacy in Acute Pancreatitis” (J Med Chem, 2018).
